Test results taken from article PMC5357606 (Journal of the American Chemical Society, 2017).
Like-named read-outs stand apart in the source and are kept apart here.

Key:
InhA [1] = target: T1, InhA (Mycobacterium tuberculosis, UniProt P9WGR1); assay: Progress curve analysis of InhA inhibition; format: biochemical; details: for kon, overall: (k5+k6)/Ki^app; for k5: EI to EI*; for k6: EI* to EI; for tR: residence time from progress curve analysis
InhA [2] = target: T1, InhA; assay: [32P]-NAD+ direct dissociation kinetics; format: binding; details: 32P-NAD+ direct dissociation method
Method in brief: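 InhA expressed in E. coli BL21(DE3) pLysS and purified by Ni2+-NTA and size exclusion. Ternary complex formed with 15 μM InhA, 20 μM NAD+ plus [32P]-NAD+, and 200 μM inhibitor in 30 mM PIPES pH 6.8, 150 mM NaCl, 1 mM EDTA. Spin column removed free ligand; rapid dilution into buffer started dissociation. Timed aliquots ultrafiltered (10 kDa). Run at 20 °C, or 25 °C for two compounds. kon,overall from koff via Equation 5.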

M. tuberculosis = assay: MIC determination, microplate Alamar Blue assay; format: cell-based; details: 37 °C, 6 days + 24 h
InhA [3] = target: T1, InhA; assay: Second-harmonic generation; format: binding; details: 10 μM compound
[4] = 20 °C, calculated from Ki^app, Ki^*app, k6
[5] = read-out: Ki^*app, 20 °C, final EI* complex
[6] = read-out: Ki^app, 20 °C, initial EI complex

T1 sequence (P9WGR1 whole entry, looked up): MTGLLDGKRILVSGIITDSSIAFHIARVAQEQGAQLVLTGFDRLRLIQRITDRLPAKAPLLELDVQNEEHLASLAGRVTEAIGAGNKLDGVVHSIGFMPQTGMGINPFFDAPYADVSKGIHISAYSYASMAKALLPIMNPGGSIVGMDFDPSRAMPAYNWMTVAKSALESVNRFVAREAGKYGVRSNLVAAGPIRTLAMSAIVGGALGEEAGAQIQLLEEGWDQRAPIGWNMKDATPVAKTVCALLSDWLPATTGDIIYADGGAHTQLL

Structure (SMILES): CCCCCCc1ccc(Oc2ccccc2C#N)c(O)c1 [PT119]
- kon, overall (InhA [1]; 20 °C): 500000 M⁻¹ min⁻¹
- k5 (InhA [1]; [4]): 5.0 min⁻¹
- k6 (InhA [1]; 20 °C): 0.020 ± 0.0040 min⁻¹
- tR (InhA [1]; 20 °C): 50 ± 0.4 min
- Ki (InhA [1]; [5]): 40 ± 1 nM
- Ki (InhA [1]; [6]): 10000 ± 2000 nM
- tR direct dissociation (InhA [2]; 20 °C): 47 ± 4 min
- MIC (M. tuberculosis): 2.5 µg/mL
- time course of SHG conformational change (InhA [3]; 30-min time course): require a longer time to reach a plateau compared to PT155
- increase in SHG intensity (InhA [3]; 30 min after addition, His-tagged InhA, N = 4, mean ± SE): 13.1± 0.8%

Structure (SMILES): CCCCCCc1ccc(Oc2ccccc2Cl)c(O)c1 [PT91]
- kon, overall (InhA [1]; 20 °C): 2.5e+06 M⁻¹ min⁻¹
- k5 (InhA [1]; [4]): 0.12 min⁻¹
- k6 (InhA [1]; 20 °C): 0.013 ± 0.005 min⁻¹
- tR (InhA [1]; 20 °C): 90 ± 37 min
- Ki (InhA [1]; [5]): 5 ± 2 nM
- Ki (InhA [1]; [6]): 52 ± 25 nM
- tR direct dissociation (InhA [2]; 20 °C): 148 ± 13 min
- MIC (M. tuberculosis): 1.56 µg/mL

Structure (SMILES): Cc1ccccc1Oc1ccc(Cn2cc(-c3ccccc3)nn2)cc1O [PT163]
- k5 (InhA [1]; 25 °C, calculated): 3.20 min⁻¹
- k6 (InhA [1]; 25 °C): 0.0092 ± 0.002 min⁻¹
- tR (InhA [1]; 25 °C): 113 ± 28 min
- tR direct dissociation (InhA [2]; 25 °C): 114 ± 18 min

Structure (SMILES): CCCCCCc1ccc(Oc2ccccc2F)c(O)c1 [PT113]
- k5 (InhA [1]; [4]): 0.18 min⁻¹
- k6 (InhA [1]; 20 °C): 0.026 ± 0.004 min⁻¹
- tR (InhA [1]; 20 °C): 38 ± 5 min
- Ki (InhA [1]; Ki^*app, 20 °C, final EI* complex): 27 ± 1 nM
- Ki (InhA [1]; Ki^app, 20 °C, initial EI complex): 220 ± 6 nM
- kon (InhA [1]; read-out: kon, overall): 16000 M⁻¹ s⁻¹
- tR direct dissociation (InhA [2]; 20 °C): 31 ± 5 min

Structure (SMILES): CCCCCCc1ccc(Oc2ccccc2C)c(O)c1 [PT70]
- kon, overall (InhA [1]; 20 °C): 1.2e+06 M⁻¹ min⁻¹
- k5 (InhA [1]; [4]): 0.23 min⁻¹
- k6 (InhA [1]; 20 °C): 0.036 ± 0.010 min⁻¹
- tR (InhA [1]; 20 °C): 30 ± 7 min
- Ki (InhA [1]; [5]): 29 ± 4 nM
- Ki (InhA [1]; [6]): 210 ± 34 nM
- tR direct dissociation (InhA [2]; 20 °C): 40 ± 4 min
- MIC (M. tuberculosis): 3.13 µg/mL
